A selection: hits, their analogues and other compounds. The true share with any hit is near 2.3%.
DNMT1 inh: human DNMT1 methyltransferase inhibitors, primary screen, biochemical, molecular beacon, fluorescence, HinP1I cleavage, uHTS. AID 588458, 2011. inhibition (reported as % activation of signal), % at 10 µM. actives 0.83% (n = 360,000). DNA (cytosine-5)-methyltransferase 1 (Homo sapiens), P26358; in the data active = inhibition above about 50%
Scp1 inh: Scp-1 phosphatase inhibitors, primary screen, biochemical, colorimetric, uHTS | actives 0.88% (n = 340,000) | Recombinant Scp1, phosphopeptide, malachite green phosphate absorbance | inhibition, % at 20 µM | Carboxy-terminal domain RNA polymerase II polypeptide A small phosphatase 1 (Homo …;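 active = inhibition above about 50% at 20 µM, limit read from the data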
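Material: truncated SCP-1 phosphatase (76-261aa) / Buffer or medium: 50 mM Tris acetate pH 5.5, 0.005% Tween-20, 10 mM MgCl2 / Compound dosing: one concentration, 20 µM, with 1.0% DMSO / Incubation: 45 min room-temperature reaction, 5 min colour, 30 min stabiliser / Detection: colorimetric free-phosphate detection, absorbance 630 nm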
SUMO1 PPI mod: modulators of SUMO1 protein-protein interactions, primary screen, biochemical, uHTS | Small ubiquitin-related modifier 1 (Homo sapiens), P63165 | AID 602429, 2012 | SUMO1 binding to a labelled peptide, TR-FRET, 1 h | inhibition, % at 20 µM | actives 0.33% (n = 360,000); in the data active = inhibition above about 37%
Target sequence (P63165 whole entry, looked up): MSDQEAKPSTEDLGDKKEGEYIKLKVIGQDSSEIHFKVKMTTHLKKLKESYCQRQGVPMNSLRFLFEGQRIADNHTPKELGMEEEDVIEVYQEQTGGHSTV
LMPTP block: LMPTP phosphatase inhibitors, primary screen, biochemical, fluorescence intensity, uHTS; recombinant LMPTP-A, OMFP fluorogenic substrate; inhibition, % at 20 µM; actives 0.22% (n = 360,000);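 active = compounds that cut the enzyme signal by at least half of the control window in the single-dose screen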
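Material: LMPTP-A; amount: 0.625 nM enzyme; doses: single 20 µM dose; times: reaction 50 min, room temperature, dark; technique: fluorescence intensity of OMFP turnover product; benchmarks: no-enzyme and uninhibited controls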
STEP inh: STEP phosphatase inhibitors, primary screen, biochemical, fluorescence intensity, uHTS. Tyrosine-protein phosphatase non-receptor type 5 (Homo sapiens), P54829. recombinant STEP, OMFP fluorogenic substrate. inhibition, % at 20 µM. actives 0.25% (n = 360,000). AID 588621, 2011;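 active = inhibition at 20 µM, scaled per plate between control wells, above about 37%, limit read from the data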
Target sequence (P54829 whole entry, looked up): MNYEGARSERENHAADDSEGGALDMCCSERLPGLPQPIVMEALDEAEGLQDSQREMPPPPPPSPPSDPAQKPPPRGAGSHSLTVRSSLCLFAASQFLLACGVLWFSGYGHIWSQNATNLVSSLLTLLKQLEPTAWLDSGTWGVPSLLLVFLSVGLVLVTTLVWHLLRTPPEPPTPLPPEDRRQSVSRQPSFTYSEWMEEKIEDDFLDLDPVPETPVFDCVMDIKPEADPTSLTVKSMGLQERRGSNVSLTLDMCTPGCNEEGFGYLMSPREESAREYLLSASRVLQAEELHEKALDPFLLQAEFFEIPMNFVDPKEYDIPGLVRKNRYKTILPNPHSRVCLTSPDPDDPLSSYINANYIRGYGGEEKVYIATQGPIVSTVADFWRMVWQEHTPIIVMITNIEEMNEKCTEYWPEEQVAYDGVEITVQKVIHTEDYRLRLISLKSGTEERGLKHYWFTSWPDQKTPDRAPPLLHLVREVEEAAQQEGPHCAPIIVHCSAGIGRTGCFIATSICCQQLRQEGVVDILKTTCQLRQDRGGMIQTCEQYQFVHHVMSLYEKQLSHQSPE
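Assay system: isolated STEP enzyme / Timing: 20 min at room temperature, dark / Doses: 20 µM, 1% DMSO / Technique: fluorescence intensity, excitation 480 nm, emission 540 nm / Reagent: fluorogenic phosphatase substrate OMFP at 25 µM final / Measure: percent inhibition scaled to no-enzyme and uninhibited-enzyme controls, plate-pattern corrected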
NadD inh: inhibitors of S. aureus NadD, primary screen, biochemical, colorimetric, uHTS; AID 602399, 2012; inhibition, % at 20 µM; purified NadD enzyme, colorimetric absorbance read-out; Nicotinate-nucleotide adenylyltransferase NadD (Staphylococcus aureus N315); actives 0.78% (n = 360,000); in the data active = inhibition above about 26%
Beacon interf DR: spectral interference with molecular beacon fluorescence, dose response, artefact control for DNMT1 inhibitor project, biochemical, fluorescent molecular beacon. shares compounds with DNMT1 inh. spectral interference counter-screen. IC50, µM. 200 tested, under 10 active; call rule not given here
DNMT1 inh conf: DNMT1 methyltransferase inhibitor retest, confirmation, biochemical, molecular beacon, fluorescence, single concentration | shares compounds with DNMT1 inh | DNMT1 molecular beacon HinP1I cleavage | inhibition, % at 10 µM | actives 8% (n = 2,300) | AID 602385, 2012;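 active = average inhibition of at least 30% in the single-concentration confirmation test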
Beacon interf: shows spectral interference in the DNMT1 beacon assay; shares compounds with DNMT1 inh; DNMT1 molecular beacon spectral interference counterscreen, fluorescence 485/520; activation (fluorescence interference), % at 10 µM; actives 1% (n = 2,300);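 active = activation of at least 30% at 10 µM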;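 also: DNMT1 catalytic domain with a HinP1I cleavage step and a FAM/dabcyl DNA beacon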
A number is an active result; – = inactive; · = not tested or not shown.

SMILES	DNMT1 inh	Scp1 inh	SUMO1 PPI mod	LMPTP block	STEP inh	NadD inh	DNMT1 inh conf	Beacon interf	others
c1ccc(CN2COC3CCCCCC32)cc1 (stereo not given)	–	·	–	–	–	–	·	·
CCN(CC)c1ccc(/C=C2\C(=O)NC(=O)N(CC3CCCO3)C2=O)cc1 (stereo not given)	–	–	–	–	–	–	·	·
CC(C)OCCCNC(=O)c1c(N)n(CC2CCCO2)c2nc3ccccc3nc12 (stereo not given)	85	–	40	–	–	–	–	–
Nc1c(C(=O)OC2CCCCC2)c2nc3ccccc3nc2n1CC1CCCO1 (stereo not given)	–	–	–	–	–	–	·	·
CC(C)C1(C)N=C(c2ncccc2C(=O)O)NC1=O (stereo not given)	94	–	–	–	–	–	–	–
Cc1cc(/C=C2\C(=O)NC(=O)N(c3cccc(F)c3)C2=O)c(C)n1-c1cc(C(=O)O)cc(C(=O)O)c1	75	–	–	–	–	–	–	–
Cc1ccc(/C=C2\C(=O)NC(=S)N(c3ccc(F)cc3)C2=O)o1	–	–	–	–	–	–	·	·
CN1CCc2nc(SCc3ccccc3Br)c(C#N)cc2C1	–	–	–	–	–	–	·	·
CCCCOCCCn1c(N)c(C(=O)OCCOC)c2nc3ccccc3nc21	52	–	40	–	–	–	–	–
CN1C(=O)NC(=O)C(N=Nc2ccc(Cl)cc2)C1=O (stereo not given)	–	–	–	–	–	–	·	·
C#C[C@]1(O)[C@H](O)CC2C3CC[C@H]4C[C@@H](O)CC[C@]4(C)C3CC[C@@]21C (stereo not given in full)	67	·	–	–	–	–	–	–
CC(CC(C)(C)N1CC1)=NO	–	–	–	–	–	–	·	·
CN(C)c1ccc(/C=C2/C(=O)NC(=O)N(Cc3ccco3)C2=O)cc1	94	–	–	–	–	–	–	–
O=C1NC(=O)N(Cc2ccccc2)C(=O)/C1=C/C=C/c1ccco1	90	–	–	–	–	–	–	–
O=C(O)C1C2CCC(O2)C1C(=O)Nc1cccc(Br)c1 (stereo not given)	79	–	–	–	–	–	–	–
O=c1[nH]c(O)c(/C=C2\C=Nc3ccc(OCc4ccccc4)cc32)c(=O)[nH]1	71	–	–	–	–	–	–	–
CCOC(=O)c1c(-n2c(C)cc(C=C3C(=O)NC(=S)NC3=O)c2C)sc2c1CCCC2	100	–	–	–	–	46	–	–	Beacon interf DR=–
C=CCSc1nc2c(c(-c3ccsc3)c1C#N)CN(C)CC2	52	–	–	–	–	–	–	–
CCCn1ncc(CN2CCCC(C(=O)c3cccc(OC)c3)C2)c1C (stereo not given)	–	–	–	–	–	–	·	·
Cc1cc(C)cc(N2C(=O)NC(=O)/C(=C\c3cccn3-c3ccccc3)C2=O)c1	–	–	–	–	–	–	·	·
COC(=O)c1ccc(CC(C(=O)c2ccccc2)N(C)C)cc1 (stereo not given)	–	–	–	–	–	–	·	·
O=C1NC(=S)N(c2ccccc2)C(=O)/C1=C/c1ccco1	93	93	54	–	–	–	82	–	Beacon interf DR=–
COc1cccc(N2C(=O)/C(=C/c3ccc(C)o3)C(=O)NC2=S)c1	62	–	–	–	–	–	–	–
COc1ccc(CC2NCC(O)C2OC(C)=O)cc1 (stereo not given)	–	–	–	–	–	–	·	·
O=C(O)C1C2c3ccccc3C(c3ccccc32)C1C(=O)Nc1ccccc1 (stereo not given)	–	–	–	–	–	–	·	·
SMILES	DNMT1 inh	Scp1 inh	SUMO1 PPI mod	LMPTP block	STEP inh	NadD inh	DNMT1 inh conf	Beacon interf	others
O=C1NC(=S)NC(=O)C1=Cc1cccn1-c1ccc(O)cc1	84	56	–	–	–	–	65	–	Beacon interf DR=–
CCOP(=O)(OCC)C(NS(=O)(=O)c1ccccc1)C(Cl)(Cl)Cl (stereo not given)	–	–	–	–	–	–	·	·
CN1C(=O)/C(=C/c2cccn2-c2ccc3ccccc3c2)C(=O)NC1=S	81	–	–	–	–	44	–	–
COc1ccc(N2C(=O)/C(=C/C=C/c3ccccc3[N+](=O)[O-])C(=O)NC2=S)cc1	·	–	·	·	·	·	·	·
CCOC(=O)c1c(-n2c(C)cc(/C=C3/C(=O)NC(=O)N(CC)C3=O)c2C)sc2c1CCCC2	–	–	–	–	–	–	·	·
CCN(CC)c1ccc(/C=C2/C(=O)NC(=O)N(Cc3ccco3)C2=O)cc1	68	–	–	–	–	–	–	–
CC(C)c1ccc(N2C(=O)NC(=O)/C(=C\C=C\c3ccco3)C2=O)cc1	·	–	·	·	·	·	·	·
CC(C)C1(C)N=C(c2nc3ccccc3cc2C(=O)O)NC1=O (stereo not given)	–	–	–	–	–	–	·	·
O=c1[nH]c(O)c(C=NCCc2ccccc2)c(=O)[nH]1	–	–	–	–	–	–	·	·
Cc1ccc(N2C(=O)NC(=O)/C(=C\c3cc(C)n(-c4sc5c(c4C#N)CCCC5)c3C)C2=O)cc1	70	–	51	–	–	34	–	–	Beacon interf DR=–
CN1CC[C@]23c4c5ccc(O)c4OC2[C@H](O)C=CC3[C@H]1C5 (stereo not given in full)	–	–	–	–	–	–	·	·
CC1(C)C(=O)CC[C@@]2(C)C1=CCC1C2CC[C@]2(C)C(=O)CCC12 (stereo not given in full)	–	–	–	–	–	–	·	·
N#Cc1ccc(NC(=O)CN2CCN(C(=O)c3cccs3)CC2)cc1Cl	–	–	–	–	–	–	·	·
CCCNC(=O)c1c(N)n(CC2CCCO2)c2nc3ccccc3nc12 (stereo not given)	61	–	44	–	–	–	–	–
COc1nc2ccccc2c(=O)n1-c1ccc(C)cc1	88	–	–	–	–	–	–	–

Source: PubChem BioAssay
